Source: ChEMBL document CHEMBL4513216, “Probing the Open Global Health Chemical Diversity Library for Multistage-Active Starting Points for Next-Generation Antimalarials” (ACS Infect Dis, 2020)

Test: Toxicity liver stage against HepG2, at 10uM
Format: cell-based
Set-up: test concentration 10 uM, cell line HepG2-A16-CD81EGFP
Conditions: human, HepG2-A16-CD81EGFP cells; read-out: INHIBITION
Outline: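 Uninfected HepG2-A16-CD81EGFP cells, 3 × 10^3 per well, 1536-well, plated on prespotted compound at 10 μM final, parasite-free screening media added to match infected plates; puromycin 10 μM positive, DMSO 0.5% negative; run in parallel with 48 h PbLuc assay at 37 °C, 5% CO2; viability by CellTiter-Glo luminescence, normalized to controls.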

Row | SMILES | cytotoxicity at 10 µM
1 | CCOn1c(SC(C)C)nc2ccccc2c1=O | -5.36%
2 | c1cncc(-c2nnc([C@H]3CCN(CC4CCCCC4)C3)o2)c1 | -6.72%
3 | Cc1ccc2c(c1)nc1n2[C@@H](CNC(=O)c2ccccn2)COC1 | 7.82%
4 | O=C(c1ccno1)N1C[C@@H](F)[C@@H](OCc2nc3ccccc3o2)C1 | 7.61%
5 | O=C(CCc1nnc2ccccn2c1=O)NCc1ccc2c(c1)OCO2 | -0.403%
6 | O=C(c1cc2c(Cl)cccc2[nH]1)N1CCN(CCc2ccccn2)CC1 | 3.07%
7 | O=C(NCCN1CCC(c2cccs2)CC1)c1ccc(F)cc1Cl | -2.83%
8 | COCCNC(=O)NC1(c2nc(-c3ccncc3)no2)CCCCC1 | -2.46%
9 | Cc1ccc(CN2CCC3(CCN(S(=O)(=O)c4ccccc4)C3)C2)o1 (centres undefined) | -0.00736%
10 | CN(C)C(=O)Cn1c2c(ccc1=O)CC(NCc1cccnc1)CC2 (centres undefined) | 18%
11 | CCOC[C@@H]1CC[C@H]2[C@H](CCN2S(=O)(=O)Cc2ccccc2)O1 | 2.84%
12 | CN(C)S(=O)(=O)N1CC[C@]2(C[C@@H](OCC3CC3)CO2)C1 | 8.88%
13 | CN(C)S(=O)(=O)N1C[C@@H](OCc2ccccn2)[C@H]2OCCC[C@H]21 | 10.7%
14 | O=C(O)c1ccc2c(CN3CCOCC3)c[nH]c2c1 | 4.91%
15 | CC1(C(=O)N2CCOCC2)CN(C2CCCCC2)CCO1 (centres undefined) | -22.3%
16 | Cc1cc(-c2cccc(C(=O)O)c2)nc(C2CCN(C(C)C)CC2)n1 | -0.723%
17 | Cn1nccc1CCC(=O)N1CCCC(Cc2cccnc2)C1 (centres undefined) | -3.14%
18 | Cc1nc(Nc2ncccn2)cc(C2CCCN2CC(C)C)n1 (centres undefined) | 7.02%
19 | O=c1c(Cc2ccccc2)c(O)ccn1CCc1ccccc1 | 10.3%
20 | CC(C)c1noc(C[S+]([O-])CC(=O)Nc2cc(F)ccc2F)n1 (centres undefined) | 8.15%
21 | Cn1ccc(NC(=O)Cc2ccccc2F)n1 | 19.1%
22 | CC(C)(C)c1nc(CN2CCC(N3CCCCC3)CC2)no1 | -0.48%
23 | Cc1cccc(C(C)C)c1NC(=O)NCCN(C(C)C)C(C)C | -8.98%
24 | CC(c1nc(C2CC2)no1)N1CCc2c(ncn2C)C1 (centres undefined) | 1.09%
25 | O=C(c1cnc(NCc2cccnc2)c(Cl)c1)N1CCCCC1 | 8.89%
26 | COc1ccnc(N2CCN(Cc3ncc(-c4ccccc4)o3)CC2)n1 | -10.2%
27 | CCc1cc(CNC(=O)N(C2CC2)C(C)c2ccco2)[nH]n1 (centres undefined) | 4.18%

Row | SMILES | cytotoxicity at 10 µM
28 | O=C(CCn1cccn1)NCC(c1cccs1)N1CCOCC1 (centres undefined) | -2.49%
29 | COc1ccc(CNC(C)c2ccc(Cl)cc2)c(OC)c1OC (centres undefined) | 7.74%
30 | CCc1nc(NS(=O)(=O)c2ccc(F)cc2Cl)no1 | 0.528%
31 | Cc1cc(C(=O)CN2C(=O)c3ccccc3CS2(=O)=O)c(C)[nH]1 | 13.5%
32 | Cc1cc(=O)n(C)cc1NC(=O)Cc1cc(F)ccc1F | -11.4%
33 | Cc1cnn(C2CCN(Cc3ccccc3)C2)c1N (centres undefined) | -3.76%
34 | Cc1c(I)cccc1C(=O)NCc1ncc[nH]1 | 17.3%
35 | CN(CC(=O)NCC1CCCO1)Cc1nc2c(s1)CCCC2 (centres undefined) | 21.6%
36 | NC(=O)NC(=O)CCSc1ccccc1Cl | 11.8%
37 | OC(COCc1cccs1)CSc1nnc2ccccn12 (centres undefined) | 1.66%
38 | Cc1nnc(N2CCN(C(=O)NC3CC3)CC2)c(C(N)=O)c1C | 4.34%
39 | CCCN1CCCN(S(=O)(=O)c2cnc3onc(C)c3c2)CC1 | 1.71%
40 | Cc1ccc(C(CNC(=O)Cc2nc3ncccn3n2)N(C)C)cc1 (centres undefined) | -1.64%
41 | Cc1ccc(C(C)N(C)CCS(=O)(=O)CCC(N)=O)cc1 (centres undefined) | -52.5%
42 | Cc1c(C(=O)NCC(C)C)nnn1-c1cccc2c1CCN(C)C2 | -7.69%
43 | COc1cccc(-c2ccc3nc(C4CCN(C(C)=O)CC4)nn3c2)c1 | 9.84%
44 | Cc1nc(CN2CCC3(C2)CN(Cc2ccco2)C3)cs1 | -106%
45 | Cc1occc1C(=O)N1CCCC2(CCN(c3ccsc3)C2=O)C1 (centres undefined) | -70.7%
46 | CCOCC1CN(C(=O)c2cscn2)Cc2cnn(CC3CC3)c21 (centres undefined) | -69.4%
47 | Cc1cnc(C(=O)N2CCC3(CC2)CN(c2ccccn2)CCO3)cn1 | -80.2%
48 | Cc1[nH]c2ccccc2c1-c1ccnc(N[C@H](CO)CC(C)C)n1 | 0.97%
49 | CC(C)S(=O)(=O)NCc1cccnc1Oc1ccc(F)cc1F | 5.98%
50 | OC1(CN2CCCC2)COCCN(c2ncnc3[nH]cnc23)C1 (centres undefined) | 0.458%
51 | CC(C)=CCN1CCC2(CC1)c1ccccc1[C@@H](N1CCSCC1)[C@@H]2O | 7.25%
52 | CC(C)C(C(=O)N1CCC2(CC1)CN(C)C(=O)O2)c1ccccc1 (centres undefined) | -53.6%
53 | Cc1ccc(N2C[C@@H]3CN(C(=O)NC4CCCC4)C[C@]3(C(=O)O)C2)nn1 | 19.5%
54 | Cc1nccn1CCN1C(=O)CC2(CCCC2)CC1=O | -2.11%
